We go through seven compounds from ChEMBL document CHEMBL1155578, “In vitro antiinflammatory effects of neolignan woorenosides from the rhizomes of Coptis japonica” (J Nat Prod, 2000).

For assay [1], the system named is RAW264.7. Description: Antiinflammatory activity against mouse RAW264.7 cells assessed as inhibition of LPS-induced TNFalpha production after 4 hrs by ELISA. The format is functional, cell-based. The conditions noted are these: RAW264.7, 4 h. The essentials: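 Compounds were dissolved in vehicle (propylene glycol/ethanol/DMSO), kept at ≤0.1% final, and added with LPS (1 µg/mL) for 4 h. Supernatant TNF-α was measured by mouse TNF-α ELISA. Results are mean ± SEM of four observations in triplicate.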

The nature of assay [2]: Inhibition of IL2-dependent mouse CTLL2 cell proliferation after 48 hrs by MTT assay. In kind it is functional, cell-based. To be noted: CTLL-2, 48 h. The essentials:
(§1)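 CTLL-2 cells were washed free of IL-2 and FBS, then resuspended at 5×10^5 cells/mL in growth medium without IL-2. They were incubated with compounds plus IL-2 (50 U/mL) for 48 h at 37 °C and 5% CO2. Proliferation was read by MTT assay. Results are mean ± SEM of four observations.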

The test system of assay [3] is RAW264.7. Description: Antiinflammatory activity against mouse RAW264.7 assessed as inhibition of LPS-induced NO production after 24 hrs. In kind it is functional, cell-based. To be noted: RAW264.7, 24 h. The method in brief: (§2)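 RAW264.7 cells were plated at 1×10^6 cells/mL and held 18 h. Compounds were then added with LPS (1 µg/mL) for lines 1 and 3, or IFN-γ (50 U/mL) for line 2, and incubated 24 h. Supernatant nitrite was measured with Griess reagent (10 min, room temperature) at OD550 against a sodium nitrite standard curve. Detection limit was 0.5 µM. Results are mean ± SEM of four observations run in triplicate.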

Assay [4] relates to RAW264.7. Briefly: Antiinflammatory activity against mouse RAW264.7 assessed as inhibition of IFN-gamma-induced NO production after 24 hrs. The format is functional, cell-based. The conditions noted are these: RAW264.7, 24 h. The essentials: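 RAW264.7 mouse macrophages kept in RPMI 1640 with 10% FBS and antibiotics, 37 °C, 5% CO2. Cells pre-cultured 18 h at 1×10^6 cells/mL, then given graded compound concentrations plus IFN-γ (50 U/mL) for 24 h. Supernatant nitrite read by Griess reagent (10 min, room temperature) at OD550, quantified against a sodium nitrite standard curve. Mean ± SEM, four separate observations in triplicate.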

The subject of the next assay is Splenocyte. Briefly: Inhibition of Concanavalin A-stimulated cell proliferation in mouse splenocytes after 48 hrs by MTT assay. In kind it is functional, cell-based. The essentials: (§3)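 Splenocytes came from BALB/c male mice (eight weeks old); red cells were lysed with NH4Cl-Tris. Cells were cultured at 5×10^6 cells/mL with Con A (1 µg/mL) and compounds for 48 h. Results are mean ± SEM of four observations.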

Assay [5] deals with RAW264.7. Briefly: Antiinflammatory activity against mouse RAW264.7 cells assessed as inhibition of LPS-induced TNFalpha production at 80 uM after 4 hrs by ELISA. In kind it is functional. To be noted: RAW264.7, 4 h. The method in brief: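 RAW264.7 cells (2×10^6 cells/mL) were pre-incubated 18 h in RPMI 1640 with 10% FBS. Compounds were dissolved in vehicle (propylene glycol/ethanol/DMSO), kept at ≤0.1% final, and added with LPS (1 µg/mL) for 4 h. Supernatant TNF-α was measured by mouse TNF-α ELISA. Results are mean ± SEM of four observations in triplicate.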

The test system of assay [6] is RAW264.7. Description: Antiinflammatory activity against mouse RAW264.7 cells assessed as inhibition of LPS-induced NO production at 80 uM after 24 hrs. In kind it is functional. To be noted: RAW264.7, 24 h. The essentials:
as §2

A short description of assay [7]: Antiinflammatory activity against mouse splenocytes assessed as inhibition of ConA-stimulated proliferation at 80 uM after 48 hrs by MTT assay. The format is functional. The conditions noted are these: Splenocyte. The essentials: as §3
Assay [8] is described as follows: Inhibition of IL2-dependent mouse CTLL2 cell proliferation at 80 uM after 48 hrs by MTT assay. The format is functional. The conditions noted are these: CTLL-2, 48 h. The essentials:
as §1

Assay [9] has as its system RAW264.7. Briefly: Antiinflammatory activity against mouse RAW264.7 cells assessed as inhibition of IFN-gamma-induced NO production at 20 uM after 24 hrs. The format is functional. Set-up: scale not given: the % may be the effect or the level left. The method in brief: as §2
For the next assay, the system named is SUP-T1. Description: Cytotoxicity against human Sup-T1 cells at 80 uM after 48 hrs by MTT assay. To be noted: SUP-T1, 48 h.

As to `CCCC(=O)Nc1ncnc2c1ncn2[C@@H]1O[C@@H]2COP(=O)(O)O[C@H]2[C@H]1OC(=O)CCC` [BUCLADESINE], the results for the IC50 (in the assay on RAW264.7 [1]; in [2]) were 28.9 µM and 576 µM, respectively.

In the case of `COC(=O)[C@@H](N)CCCNC(=N)N[N+](=O)[O-]` [L-NAME], the IC50 in the assay on RAW264.7 [3] worked out at 193 µM; in the assay with RAW264.7 [4], 116 µM.

Consider `N[C@H]1CONC1=O` [LEVCYCLOSERINE], for which half-maximal inhibition with Splenocyte (IC50) required 3.5 µM.

Turning to `CC(=O)CCCCn1c(=O)c2c(ncn2C)n(C)c1=O` [PENTOXIFYLLINE], in the assay on RAW264.7 [1], the IC50 worked out at 247 µM.

Regarding `C[C@]12C=CC(=O)C=C1CC[C@@H]1[C@@H]2[C@@H](O)C[C@@]2(C)[C@H]1CC[C@]2(O)C(=O)CO` [PREDNISOLONE], the IC50 with RAW264.7 [1] was found to be 25.4 µM.

Regarding `C/C(O)=C(\C#N)C(=O)Nc1ccc(C(F)(F)F)cc1` [TERIFLUNOMIDE], the IC50 in the assay on Splenocyte was 6.7 µM; in [2] it was 11.2 µM.

Regarding `COc1cc([C@@H]2Oc3c(OC)cc(/C=C/CO[C@@H]4O[C@H](CO)[C@@H](O)[C@H](O)[C@H]4O)cc3[C@H]2CO)cc(OC)c1OC` [WOORENOSIDE I], the inhibition at 80 µM was 15.4% in the assay on RAW264.7 [5]; 34.7% in the assay with RAW264.7 [6]; 24.8% in assay [7]; -5.4% in assay [8]; 32.1% in the assay on SUP-T1. In addition, the Activity in the assay with RAW264.7 [9] was found to be 8.5%.
